Bioassay records deposited in PubChem by The Scripps Research Institute Molecular Screening Center.
Shown are actives, neighbours in structure and some others; about 2.3% of the full set was active somewhere.
ADAM10 inh – inhibitors of human ADAM10 | 0.62% of 370,000 active | AID 720582 | inhibition, % at 7 µM | O14672 | recombinant ADAM10, EDANS/DABCYL FRET peptide cleavage, 3 h;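 active = inhibition above a per-campaign cutoff equal to the mean of compounds falling between control-based bounds plus 3 SD, cut at about 20% in these data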;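 note: 0% = DMSO wells while the 100% control is not disclosed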
ADAM17 inh – inhibits human ADAM17; recombinant ADAM17, EDANS/DABCYL FRET peptide cleavage; 0.83% of 370,000 active; AID 720648; inhibition, % at 6.95 µM;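 active = inhibition above the mean of compounds lying between control limits plus 3 SD, set per campaign, cut at about 8.5% in these data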;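 note: 0% = DMSO-only wells as the low control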
Tn6 DDE FP – DD(E)-Tn6 binding inhibition, primary FP screen; Fibrin DD(E) TRITC-Tn6 fluorescence polarization displacement; inhibition, % at 8.3 µM; 0.21% of 370,000 active; AID 720509;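 active = inhibition above a per-campaign cutoff: mean of compounds within control limits plus 3 SD, cut at about 15% in these data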;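 note: 0% = median of all compound wells on the plate and 100% = blocking peptide control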
Target sequence (P02675 whole entry, looked up): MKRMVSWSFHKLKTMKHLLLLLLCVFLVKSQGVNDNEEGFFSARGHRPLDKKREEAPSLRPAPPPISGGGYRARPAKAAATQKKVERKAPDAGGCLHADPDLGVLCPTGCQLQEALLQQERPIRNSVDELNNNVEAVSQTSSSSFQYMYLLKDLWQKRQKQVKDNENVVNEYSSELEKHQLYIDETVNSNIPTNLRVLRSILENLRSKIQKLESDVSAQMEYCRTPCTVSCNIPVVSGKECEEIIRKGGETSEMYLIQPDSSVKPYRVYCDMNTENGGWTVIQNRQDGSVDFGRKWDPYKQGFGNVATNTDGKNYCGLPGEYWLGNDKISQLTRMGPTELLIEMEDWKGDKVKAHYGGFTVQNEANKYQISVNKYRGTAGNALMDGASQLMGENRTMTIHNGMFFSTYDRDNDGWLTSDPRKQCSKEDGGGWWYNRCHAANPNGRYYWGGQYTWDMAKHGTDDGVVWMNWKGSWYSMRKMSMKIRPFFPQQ
PLC-beta3 inh – PLC-beta3 (human) inhibition, primary screen; Q01970; Purified PLC-beta3, fluorogenic substrate, fluorescence; inhibition, % at 12.2 µM; 0.18% of 370,000 active; AID 720704; in the data active = inhibition above about 11%;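 note: 0% = median of compound wells on plate and 100% = full blocker control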
DDE Tn7 FP inh – disrupts Tn7 cyclic peptide binding to fibrin D-Dimer-E complex. 0.13% of 370,000 active. inhibition, % at 8.3 µM. P02675. FP displacement of FITC-Tn7 peptide from fibrin DD(E); 0% = median of compound wells per plate;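 active = inhibition above the mean of compounds falling within the control limits plus 3 SD of them, cut at about 14% in these data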;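 note: 0% = plate median of compound wells and 100% = 10 µM Aha-Tn7 peptide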
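Test system – human fibrin DD(E) · Times – 10 min preincubation, 3 h with tracer, room temperature · Detection – fluorescence polarization of the labelled Tn7 tracer · Measure – percent inhibition normalized to high-control wells · Benchmarks – high control wells with 10 µM unlabelled Aha-Tn7 peptide (full inhibition) · Repeats – singlicate testing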
PLC-gamma1 inh – PLC-gamma1 (human) inhibition, primary screen. purified PLC-gamma1, fluorogenic substrate, fluorescence. P19174. 0.84% of 370,000 active. inhibition, % at 12.2 µM; in the data active = inhibition above about 9.5%
ADAM10 confirm – confirmation of inhibitors of human ADAM10; shares compounds with ADAM10 inh; ADAM10 QFRET peptide cleavage, EDANS fluorescence; inhibition, % at 6.95 µM; 1% of 2,100 active;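 active = inhibition above about 20% chosen separately for each screening run, limit read from the data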;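 note: 0% = DMSO wells and 100% = marimastat wells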
ADAM17 ctr – ADAM17 inhibition, counter-screen for ADAM10 exosite hits; shares compounds with ADAM10 inh; ADAM17 QFRET peptide cleavage, EDANS fluorescence; inhibition, % at 6.95 µM; 0.5% of 2,100 active; AID 743214;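 active = mean triplicate inhibition above the solvent-only control wells' mean plus 3 SD, cut at about 12% in these data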;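 note: 0% = DMSO wells and 100% = marimastat wells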
* marks the source's active call; other numbers are inactive results.

`COc1ccc(NC(C)C(=O)Nc2ccc(C(C)(C)C)cc2)cc1Cl` (centres undefined) gave ADAM10 inh 27*, ADAM17 inh 7, Tn6 DDE FP 2, PLC-beta3 inh 0, DDE Tn7 FP inh 0, PLC-gamma1 inh -1, ADAM10 confirm 7 and ADAM17 ctr 1.
CCOC(=O)NC(=O)CSc1nc2ccccc2[nH]1 was read as ADAM10 inh -6, ADAM17 inh -6, Tn6 DDE FP -4, PLC-beta3 inh 3, DDE Tn7 FP inh 3 and PLC-gamma1 inh 2.
Cc1csc(SCC(=O)c2cc(C)n(Cc3cccs3)c2C)n1 was read as ADAM10 inh 7, ADAM17 inh 2, Tn6 DDE FP 1, PLC-beta3 inh -4, DDE Tn7 FP inh -8 and PLC-gamma1 inh 0.
N#C/C(=N\Nc1ccc([N+](=O)[O-])cc1)C(N)=S was read as ADAM10 inh 20*, ADAM17 inh 8, Tn6 DDE FP -3, PLC-beta3 inh 1, DDE Tn7 FP inh -5, PLC-gamma1 inh 7, ADAM10 confirm 1 and ADAM17 ctr 0.
For COc1ccc(N2CC(C(=O)Nc3cc(C)on3)CC2=O)cc1 (centres undefined) the results were ADAM10 inh -6, ADAM17 inh 1, Tn6 DDE FP 0, PLC-beta3 inh 0, DDE Tn7 FP inh -4 and PLC-gamma1 inh 1.
CCOc1ccc(NC(=O)c2ccc3c(=O)n(-c4ccc(OC)cc4OC)c(=S)[nH]c3c2)cc1 was read as ADAM10 inh 24*, ADAM17 inh 8, Tn6 DDE FP -13, PLC-beta3 inh -8, DDE Tn7 FP inh -4, PLC-gamma1 inh 0, ADAM10 confirm 1 and ADAM17 ctr 0.
`Cc1ccc(C)c(S(=O)(=O)Nc2ccc(C(=O)NCCCN3CCCC3=O)cc2)c1` gave ADAM10 inh -5, ADAM17 inh -2, Tn6 DDE FP -1, PLC-beta3 inh -6, DDE Tn7 FP inh 9 and PLC-gamma1 inh 1.
For CCOC(=O)Cc1nc(N2CCN(Cc3cccc4c3OCO4)CC2)c2c(C)c(C(=O)OCC)sc2n1 the results were ADAM10 inh -8, ADAM17 inh 0, Tn6 DDE FP -7, PLC-beta3 inh -4, DDE Tn7 FP inh 2 and PLC-gamma1 inh -5.
`CCOC(=O)Cn1cc(CN2C(C(=O)OC)CN(CCO)CCS2(=O)=O)nn1` (centres undefined) gave ADAM10 inh 1, ADAM17 inh -3, Tn6 DDE FP 2, PLC-beta3 inh 1, DDE Tn7 FP inh 2 and PLC-gamma1 inh 1.
`Brc1ccc(Cn2nnc(-c3ccc(N4CCOCC4)cc3)n2)cc1` gave ADAM10 inh 7, ADAM17 inh 0, Tn6 DDE FP 4, PLC-beta3 inh 2, DDE Tn7 FP inh 4 and PLC-gamma1 inh -2.
For CC(C)(C)N(NC(=O)NCCCl)C(=O)c1ccccc1Cl the results were ADAM10 inh 1, ADAM17 inh 1, Tn6 DDE FP -1, PLC-beta3 inh 4, DDE Tn7 FP inh 3 and PLC-gamma1 inh 4.
For CCOc1ccc(NC(=S)Nc2cc(-c3ccccc3)[nH]n2)cc1 the results were ADAM10 inh 23*, ADAM17 inh 4, Tn6 DDE FP -7, PLC-beta3 inh 1, DDE Tn7 FP inh -3, PLC-gamma1 inh -3, ADAM10 confirm 6 and ADAM17 ctr 1.
